Experimental data taken from ChEMBL document CHEMBL1121366, “Synthesis and immunological activity of 5,6,6a,8,9,11a-hexahydronaphth[1',2':4,5]imidazo[2,1-b]thiazoles and 5,6,6a,9,10,11a-hexahydroanaphth[2',1':4,5]imidazo[2,1-b]thiazoles” (J Med Chem, 1980).

Legend:
Mus musculus [1] = assay: Effect on humoral immune response in mice against sheep red blood cells by the plaque-forming cell (PFC/10e6 spleen cells) method in experiment 6 at dose 3 mg/kg; assay type: functional
Outline: (§1)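 Male CDF1 (Balb/c × DBA/2Cr) mice, 8-10 weeks old, groups of four, were immunized iv with 1 × 10^8 SRBC in PBS. After 24 h they received a single sc inguinal dose in saline, or as a suspension in saline with 1% Me2SO. Spleens were taken 4 days later and hemolytic plaque-forming cells counted by Cunningham's method. Values are the mean of four mice ± SE, with a paired Student's t test against the control.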

Mus musculus [2] = assay: Tested for increase in foot-pad thickness (mm) by its effect on cellular immune response in mice against sheep red blood cells by the DHR method in experiment 15 at dose 3 mg/kg; assay type: functional
Outline: (§2)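 Male mice, 8–10 weeks old, ICR strain. Groups of four were sensitized with 1 × 10^8 SRBC in PBS into one hind footpad, with compound given sc in the inguinal region in saline or saline/1% Me2SO. Four days later, 1 × 10^8 SRBC were injected into the other hind footpad. Foot thickness was measured with a dial gauge just before and 24 h after this challenge, and the increase was taken as the difference. Values are the mean of four mice ± SE.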

Mus musculus [3] = assay: Tested for increase in foot-pad thickness (mm) by its effect on cellular immune response in mice against sheep red blood cells by DHR method in experiment 15 at dose 12 mg/kg; assay type: functional; outline: as §2
Mus musculus [4] = assay: Effect on humoral immune response in mice against sheep red blood cells by the plaque-forming cell (PFC/10e6 spleen cells) method in experiment 6 at dose 12 mg/kg; assay type: functional; outline: as §1
[5] = (§3) Acute lethal dose was determined in mice upon intravenous administration; assay type: ADME, organism-based; settings: mouse, in vivo
Outline: (§4)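 Male mice, 8–10 weeks old, CDF1 (Balb/c × DBA/2Cr). Groups of six dosed once, either iv or sc. Three to five dose levels were chosen from 400, 300, 150, 80, 40, 20 and 10 mg/kg. LD50 was calculated by the Litchfield–Wilcoxon method. Vehicle was saline or saline with 1% Me2SO, depending on compound.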

Mus musculus [6] = assay: Effect on humoral immune response in mice against sheep red blood cells by the plaque-forming cell (PFC/10e6 spleen cells) method in experiment 8 at dose 12 mg/kg; assay type: functional; outline: as §1
Mus musculus [7] = assay: Tested for increase in foot-pad thickness (mm) by its effect on cellular immune response in mice against sheep red blood cells by DHR method in experiment 17 at dose 12 mg/kg; assay type: functional
Outline: (§5)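 Male ICR mice, 8-10 weeks old, groups of four, were sensitized with 1 × 10^8 SRBC in PBS into one hind footpad and dosed sc in the inguinal region, in saline or in saline with 1% Me2SO. Four days later the other footpad was challenged with 1 × 10^8 SRBC. Foot thickness was gauged just before and 24 h after challenge, and the increase was reported as mean of four ± SE.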

Mus musculus [8] = assay: Tested for increase in foot-pad thickness (mm) by its effect on cellular immune response in mice against sheep red blood cells by the DHR method in experiment 17 at dose 3 mg/kg; assay type: functional; outline: as §5
Mus musculus [9] = assay: Effect on humoral immune response in mice against sheep red blood cells by the plaque-forming cell (PFC/10e6 spleen cells) method in experiment 8 at dose 3 mg/kg; assay type: functional; outline: as §1
Mus musculus [10] = assay: Effect on humoral immune response in mice against sheep red blood cells by the plaque-forming cell (PFC/10e6 spleen cells) method in experiment 4 at dose 3 mg/kg; assay type: functional; outline: as §1
Mus musculus [11] = assay: Tested for increase in foot-pad thickness (mm) by its effect on cellular immune response in mice against sheep red blood cells by the DHR method in experiment 13 at dose 3 mg/kg; assay type: functional; outline: as §5
Mus musculus [12] = assay: Tested for increase in foot-pad thickness (mm) by its effect on cellular immune response in mice against sheep red blood cells by DHR method in experiment 13 at dose 12 mg/kg; assay type: functional; outline: as §5
Mus musculus [13] = assay: Effect on humoral immune response in mice against sheep red blood cells by the plaque-forming cell (PFC/10e6 spleen cells) method in experiment 4 at dose 12 mg/kg; assay type: functional; outline: as §1
Mus musculus [14] = assay: Effect on humoral immune response in mice against sheep red blood cells by the plaque-forming cell (PFC/10e 6 spleen cells) method in experiment 9 at dose 3 mg/kg; assay type: functional; outline: as §1
Mus musculus [15] = assay: Effect on humoral immune response in mice against sheep red blood cells by the plaque-forming cell (PFC/10e 6 spleen cells) method in experiment 9 at dose 12 mg/kg; assay type: functional; outline: as §1
Mus musculus [16] = assay: Tested for increase in foot-pad thickness (mm) by its effect on cellular immune response in mice against sheep red blood cells by the DHR method in experiment 11 at dose 3 mg/kg; assay type: functional; outline: as §5
Mus musculus [17] = assay: Effect on humoral immune response in mice against sheep red blood cells by the plaque-forming cell (PFC/10e 6 spleen cells) method in experiment 2 at dose 3 mg/kg; assay type: functional
Outline: (§6)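 Male ICR mice, 8-10 weeks old, groups of four, were immunized iv with 1 × 10^8 SRBC in PBS. After 24 h they received a single sc inguinal dose in saline, or as a suspension in saline with 1% Me2SO. Splenic hemolytic plaque-forming cells were counted 4 days later by Cunningham's method. Values are the mean of four ± SE, with a paired t test against the control.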

Mus musculus [18] = assay: Acute lethal dose was determined in mice upon subcutaneous administration; assay type: ADME, organism-based; settings: in vivo, sc; outline: as §4
Mus musculus [19] = assay: Effect on humoral immune response in mice against sheep red blood cells by the plaque-forming cell (PFC/10e 6 spleen cells) method in experiment 2 at dose 12 mg/kg; assay type: functional; outline: as §6
Mus musculus [20] = assay: Tested for increase in foot-pad thickness (mm) by its effect on cellular immune response in mice against sheep red blood cells by DHR method in experiment 11 at dose 12 mg/kg; assay type: functional; outline: as §5
Mus musculus [21] = assay: Tested for increase in foot-pad thickness (mm) by its effect on cellular immune response in mice against sheep red blood cells by DHR method in experiment 10 at dose 3 mg/kg; assay type: functional; outline: as §5
Mus musculus [22] = assay: Effect on humoral immune response in mice against sheep red blood cells by the plaque-forming cell (PFC/10e 6 spleen cells) method in experiment 1 at dose 12 mg/kg; assay type: functional; outline: as §1
Mus musculus [23] = assay: Tested for increase in foot-pad thickness (mm) by its effect on cellular immune response in mice against sheep red blood cells by the DHR method in experiment 10 at dose 3 mg/kg; assay type: functional; outline: as §5
Mus musculus [24] = assay: as §3; assay type: ADME, organism-based; settings: in vivo; outline: as §4
Mus musculus [25] = assay: Effect on humoral immune response in mice against sheep red blood cells by the plaque-forming cell (PFC/10e 6 spleen cells) method in experiment 1 at dose 3 mg/kg; assay type: functional; outline: as §1

Compound: Brc1ccc2c(c1)C1C(CC2)N=C2SCCN21 (configuration not stated)
- PFC (Mus musculus [1]): 980
- Increase in footpad thickness (Mus musculus [2]): 0.35 mm
- Increase in footpad thickness (Mus musculus [3]): 0.38 mm
- PFC (Mus musculus [4]): 870

Compound: C[C@@H]1SC2=NC3c4ccccc4CCC3N2[C@@]1(O)c1ccccc1 (some centres not stated)
- LD50 [5]: 170 mg/kg
- PFC (Mus musculus [6]): 1120
- Increase in footpad thickness (Mus musculus [7]): 0.52 mm
- Increase in footpad thickness (Mus musculus [8]): 0.28 mm
- PFC (Mus musculus [9]): 550

Compound: Clc1ccc2c(c1)CCC1N=C3SCCN3C21 (configuration not stated)
- PFC (Mus musculus [10]): 1880
- Increase in footpad thickness (Mus musculus [11]): 0.27 mm
- Increase in footpad thickness (Mus musculus [12]): 0.28 mm
- PFC (Mus musculus [13]): 1700

Compound: CC1=C(c2ccccc2)N2C(=NC3c4ccccc4CCC32)S1 (configuration not stated)
- PFC (Mus musculus [14]): 740
- PFC (Mus musculus [15]): 470
- Increase in footpad thickness (Mus musculus [7]): 0.32 mm
- Increase in footpad thickness (Mus musculus [8]): 0.2 mm

Compound: Clc1ccc2c(c1)CCC1C2N=C2SCCN21 (cis isomer)
- PFC (Mus musculus [10]): 1560
- Increase in footpad thickness (Mus musculus [11]): 0.26 mm
- Increase in footpad thickness (Mus musculus [12]): 0.33 mm
- PFC (Mus musculus [13]): 970

Compound: Brc1ccc2c(c1)C1N=C3SCCN3C1CC2 (cis isomer)
- PFC (Mus musculus [1]): 960
- Increase in footpad thickness (Mus musculus [2]): 0.36 mm
- Increase in footpad thickness (Mus musculus [3]): 0.45 mm
- PFC (Mus musculus [4]): 1495

Compound: c1ccc2c(c1)CCC1N=C3SCCN3C21 (stereo in doubt)
- Increase in footpad thickness (Mus musculus [16]): 0.37 mm
- PFC (Mus musculus [17]): 1800
- LD50 (Mus musculus [18]): 68 mg/kg
- LD50 [5]: 20 mg/kg
- PFC (Mus musculus [19]): 1610
- Increase in footpad thickness (Mus musculus [20]): 0.38 mm

Compound: c1ccc2c(c1)CCC1C2N=C2SCCN21 (stereo in doubt)
- Increase in footpad thickness (Mus musculus [21]): 0.44 mm
- PFC (Mus musculus [22]): 860
- Increase in footpad thickness (Mus musculus [23]): 0.42 mm
- LD50 (Mus musculus [18]): 116 mg/kg
- LD50 (Mus musculus [24]): 27 mg/kg
- PFC (Mus musculus [25]): 1220
